In assay [1] the target is Histamine H2 receptor (Cavia porcellus) (UniProt P47747). Kind of assay: Histamine H2 receptor agonistic activity in guinea pig right atrium. It is filed as functional, tissue-based. Particulars: Cardiac atrium.
For assay [2], the species on record is Cavia porcellus. The experiment in a line: In vitro activity against gastric secretion in isolated guinea pig stomach. It is filed as functional.
For assay [3], the system named is Felis catus. The experiment in a line: In vivo activity against gastric secretion in conscious cat. The class given is functional, Stomach.
In assay [4] the test system is Felis catus. The experiment in a line: In vivo activity against gastric secretion in conscious cat; not active. Particulars: Stomach. The class given is functional, organism-based.
The target of assay [5] is Histamine H2 receptor (Cavia porcellus) (UniProt P47747). Kind of assay: Intrinsic activity against histamine H2 receptor. It is filed as functional.
Assay [6] addresses Histamine H2 receptor (Cavia porcellus, UniProt P47747). Kind of assay: Compound is evaluated for histamine H2 receptor agonistic activity in guinea pig cerebral cortex using [3H]tiotidine as radioligand. The class given is functional, tissue-based. Put shortly:
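H2-receptor binding measured on guinea pig cerebral cortex preparations by displacement of [3H]tiotidine. Displacement curves were fitted by nonlinear regression.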

Activity calls are given as the source filed them. No cut-off for these calls is given here.

Broadly, the Kd is the concentration at which binding is half-saturated.

Chain of Histamine H2 receptor (Cavia porcellus) (P47747 whole entry): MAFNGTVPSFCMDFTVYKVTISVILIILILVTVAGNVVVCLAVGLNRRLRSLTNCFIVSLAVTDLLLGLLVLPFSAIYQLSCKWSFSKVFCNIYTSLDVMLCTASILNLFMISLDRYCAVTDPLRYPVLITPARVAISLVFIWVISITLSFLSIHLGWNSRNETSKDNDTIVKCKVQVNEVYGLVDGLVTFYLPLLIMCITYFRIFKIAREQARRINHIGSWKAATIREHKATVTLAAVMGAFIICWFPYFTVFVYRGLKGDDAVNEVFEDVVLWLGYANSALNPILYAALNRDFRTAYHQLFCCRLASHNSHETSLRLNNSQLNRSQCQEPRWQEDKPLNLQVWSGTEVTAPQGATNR
Chain of Histamine H2 receptor (P47747 whole entry): as above

For `N=C(NCCCc1c[nH]cn1)NCCC(c1ccc(F)cc1)c1ccccn1` (stereo not drawn), in assay [1], the pD2 worked out at 8.
For the molecule `CNCCc1cnc(N)s1`, the pD2 amounted to 6.02 in assay [2] and 6.52 in assay [3].
As to `CN(C)CCc1cnc(N(C)C)s1`, the pD2 entry in assay [4] was “inactive”.
`NCCc1cnc(N)s1` returned an Intrinsic activity in assay [5] of 1. Further, the pD2 amounted to 6.1 in assay [3] and 5.51 in assay [1]. Also, in assay [6], the Kd is 15.1 µM.
On to `NCCc1csc(N)n1`, for which, in assay [5], the Intrinsic activity is 0.94. The molecule also gave a Kd in assay [6] of 110 µM. In assay [1], this molecule had a pD2 of 4.6.
For `Cc1nc(C)c(CCN)s1` the same measures were 0.97, 174 µM and 3.78.
Take `N=C(NCCCc1c[nH]cn1)NCCC(c1ccccc1)c1ccccc1`: the pD2 in assay [1] stood at 7.7.
For `CN(C)CCc1cnc(N)s1`, the pD2 in assay [2] is on record as 5.81; in assay [3], 6.3.
With `N=C(N)NCCCc1c[nH]cn1`, the pD2 in assay [1] came out at 4.7.
For the molecule `CNc1ncc(CCN(C)C)s1`, the pD2 entry in assay [4] is “inactive”.
Molecule `CN(C)CCCSC(=N)N` had an Intrinsic activity in assay [5] of 1.06. Besides, the Kd in assay [6] is 26.3 µM. This molecule returned a pD2 in assay [1] of 5.67.
In assay [5], `Cc1nc(N)sc1CCN` showed an Intrinsic activity of 0.95. In addition, in assay [6], binding was characterised by a dissociation constant (Kd) of 5.01 µM.
In assay [5], `Cc1ncsc1CCN` registered an Intrinsic activity of 0.96. This molecule also showed a Kd in assay [6] of 355 µM. In assay [1], this molecule yielded a pD2 of 4.67.
The molecule `NCCc1c[nH]cn1` registered an Intrinsic activity in assay [5] of 1.
